For four molecules, Concentration, Cmedia and IC50 results are on record in ChEMBL document CHEMBL1130244, “Boron-containing polyamines as DNA targeting agents for neutron capture therapy of brain tumors: synthesis and biological evaluation” (J Med Chem, 1997).

The species entered for one assay is Rattus norvegicus. The experiment in a line: In vitro uptake of compound by F98 glioma cells was determined by measuring cellular boron content using direct current plasma atomic emission spectroscopy (DCP-AES) after 24 hr incubation.
A short description of assay [1]: Actual boron concentration in media was determined by using direct current plasma atomic emission spectroscopy (DCP-AES) after 24 hr incubation.
The next assay deals with Nucleic Acid. Description: Binding of compound to calf thymus DNA was determined by an ethidium bromide displacement assay. The format is nucleic-acid assay, Bos taurus.
Assay [2] in a line: Concentration required to produce a 50% reduction in the uptake of [3H]TdR, by F98 glioma cells. The format is functional. The note with it: Rattus norvegicus, F98, 24 h. The method in brief: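 F98 rat glioma cells, 10 000/well, grown overnight at 37 °C in DMEM with 10% FBS, then 24 h with polyamine at 1–100 μM (0.1–10 μg/mL boron); medium replaced with compound-free medium, pulsed with 0.1 μCi [3H]TdR per well for 18–24 h, then harvested and counted. Six replicates per concentration; IC50 from cpm as % of untreated controls.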

For `N[C@@H](Cc1ccc(B(O)O)cc1)C(=O)O`, the Concentration in the assay listed under Rattus norvegicus is 81 µg of B g-1. In addition, the Cmedia in assay [1] was 50 ug of B/ml.

On to `NCCCCNCCCN` [SPERMIDINE], for which the IC50 was 175 µM with Nucleic Acid and more than 100 µM in assay [2].

For the molecule `NCCCNCCCCNCCCN` [SPERMINE], the IC50 was 17 µM in the assay on Nucleic Acid and more than 100 µM in assay [2].

Regarding `CCNCCCNCCCCNCCCNCC` [BIS(ETHYL)SPERMINE], the IC50 in assay [2] is more than 100 µM.

What is called IC50 is the concentration at which inhibition is half-maximal. A high value points to lower potency.
